ChEMBL document CHEMBL2203173 (J Med Chem, 2012)

Tests used:
Assay type in all cases: organism-based, DMS-53
Details in all cases: in vivo, 504 h
Mus musculus [1] = assay: Toxicity in BALB/c nu/nu mouse xenografted with human DMS53 cells assessed as change in platelet count at 4 mg/kg, iv administered for 5 days a week measured after 21 days; parameters: dose 4 mg/kg, route intravenous
Summary of the method: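 Nude mice carrying DMS-53 xenografts (treatment from 100 mm3) received iv tail-vein doses in 30% propylene glycol/saline, 5 days/week for 21 days. Hematological indices (RBC, hemoglobin, hematocrit, reticulocytes, WBC, platelets) were then compared with vehicle controls.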

Mus musculus [2] = assay: Toxicity in BALB/c nu/nu mouse xenografted with human DMS53 cells assessed as change in organ weight at 4 mg/kg, iv administered for 5 days a week measured after 21 days; parameters: dose 4 mg/kg, route intravenous
Summary of the method: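 DMS-53 xenograft-bearing nude mice, treatment started at 100 mm3 tumour volume: iv tail-vein dosing in 30% propylene glycol/saline, 5 days/week for 21 days. Organs were weighed at sacrifice and compared with vehicle-control mice.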

Mus musculus [3] = assay: Toxicity in BALB/c nu/nu mouse xenografted with human DMS53 cells assessed as vacuolation at 4 mg/kg, iv administered for 5 days a week measured after 21 days by hematoxylin and eosin staining method; parameters: dose 4 mg/kg, route intravenous
Summary of the method: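 Nude mice with DMS-53 xenografts dosed by tail-vein iv injection in 30% propylene glycol/saline, starting at 100 mm3 tumour volume, 5 days/week for 21 days. Spleen, kidney, liver, heart, lungs and brain were stained with H&E, Perls' (Fe loading) and Gomori Trichrome (fibrosis) by standard methods, and an independent veterinary pathologist examined them.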

Mus musculus [4] = assay: Toxicity in BALB/c nu/nu mouse xenografted with human DMS53 cells assessed as change in brain histology at 3 mg/kg, iv administered for 5 days a week measured after 21 days by hematoxylin and eosin staining method; parameters: dose 3 mg/kg, route intravenous
Summary of the method: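 DMS-53 xenografts in nude mice; dosing started at 100 mm3 tumor volume. Agents given iv via tail vein, 5 days/week for 21 days, vehicle 30% propylene glycol/saline, vehicle-treated controls. Mice sacrificed day 21. Body and organ weights and hematological indices recorded. Spleen, kidney, liver, heart, lungs and brain were stained with H&E, Perls' and Gomori Trichrome and read by an independent veterinary pathologist.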

Question: What does the source list for `CN(C(=S)NN=C(c1ccccn1)c1ccccn1)C1CCCCC1.Cl`?
Answer: Activity (Mus musculus [1]): Toxic; Activity (Mus musculus [2]): Non-toxic; Activity (Mus musculus [3]): Non-toxic

Question: For `CCN(C)C(=S)NN=C(c1ccccn1)c1ccccn1.Cl`, which Activity (Mus musculus [4]) is on record?
Answer: Non-toxic
